Results taken from ChEMBL document CHEMBL2146456, “Identification and characterization of GABA(A) receptor modulatory diterpenes from Biota orientalis that decrease locomotor activity in mice” (J Nat Prod, 2011).
The source made the active and inactive calls. The rule behind the calls is not given here.

Legend:
[1] = tested on: Oocyte; test: Allosteric modulation of gamma-aminobutyric acid receptor A alpha1beta2gamma2S expressed in Xenopus oocytes assessed as potentiation of GABA-mediated chloride current at 0.1 to 500 uM by voltage clamp analysis relative to control; type: cell-based
Procedure, shortened: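 Two-electrode voltage clamp on Xenopus oocytes injected with α1, β2, γ2S cRNA at a 1:1:10 ratio, recorded on days 1–5 at a holding potential of […]. Bath: 90 mM NaCl, 1 mM KCl, 1 mM MgCl2, 1 mM CaCl2, 5 mM HEPES pH 7.4. Compound was co-applied by fast perfusion with GABA EC5-10 (typically 3–10 μM). Potentiation was calculated as I(GABA+Comp)/IGABA − 1, and concentration-response curves were fitted by nonlinear regression.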

[2] = (§1) Allosteric modulation of gamma-aminobutyric acid receptor A alpha1beta2gamma2S expressed in Xenopus oocytes assessed as potentiation of GABA-mediated chloride current by voltage clamp analysis; type: cell-based; conditions: Oocyte
Procedure, shortened: (§2)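 Oocytes were injected with α1β2γ2S, α1β3γ2S, α2β2γ2S, α3β2γ2S or α5β2γ2S cRNAs at a 1:1:10 ratio. Two-electrode voltage clamp was run 1–5 days post-injection in HEPES-buffered saline at pH 7.4. Compounds in GABA EC5–10 (3–10 μM) were given by automated fast perfusion: screening at 10 and 100 μM (n = 2), otherwise concentration series. Potentiation = I(GABA+Comp)/IGABA − 1, with nonlinear regression fits.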

[3] = tested on: Oocyte; test: Agonist activity at gamma-aminobutyric acid receptor A alpha1beta1gamma2S expressed in Xenopus oocytes assessed as potentiation of GABA-mediated chloride current at 300 uM by voltage clamp analysis; type: functional, cell-based
Procedure, shortened: (§3)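 α1β1γ2S cRNAs (3:1:10) injected into Xenopus oocytes and recorded 1–5 days later by two-microelectrode voltage clamp. Bath was 90 mM NaCl, 1 mM KCl, 1 mM MgCl2, 1 mM CaCl2, 5 mM HEPES, pH 7.4. Compound was co-applied by fast perfusion with GABA at EC5–10 (3–10 μM). Enhancement = I(GABA+Comp)/IGABA − 1. Concentration-response curves fitted by nonlinear regression.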

[4] = (§4) Allosteric modulation of gamma-aminobutyric acid receptor A alpha2beta2gamma2S expressed in Xenopus oocytes assessed as potentiation of GABA-mediated chloride current by voltage clamp analysis; type: cell-based; conditions: Oocyte; procedure, shortened: as §2
[5] = tested on: Oocyte; test: as §4; type: cell-based; procedure, shortened: as §2
[6] = target: T1, GABA-A receptor; GABA-A site (alpha1/beta2 interface) (Homo sapiens) (UniProt P14867+P47870); test: Allosteric modulation of gamma-aminobutyric acid receptor A alpha1beta2 expressed in Xenopus oocytes assessed as potentiation of GABA-mediated chloride current at 100 uM by voltage clamp analysis; type: cell-based; conditions: Oocyte
[7] = tested on: Oocyte; test: Allosteric modulation of gamma-aminobutyric acid receptor A alpha1beta1gamma2S expressed in Xenopus oocytes assessed as potentiation of GABA-mediated chloride current at 0.1 to 500 uM by voltage clamp analysis relative to control; type: cell-based; procedure, shortened: as §3
[8] = tested on: Oocyte; test: Agonist activity at gamma-aminobutyric acid receptor A alpha2beta2gamma2S expressed in Xenopus oocytes assessed as potentiation of GABA-mediated chloride current by voltage clamp analysis; type: functional, cell-based; procedure, shortened: as §2
[9] = tested on: Oocyte; test: Allosteric modulation of gamma-aminobutyric acid receptor A alpha2beta2gamma2S expressed in Xenopus oocytes assessed as potentiation of GABA-mediated chloride current at 0.1 to 500 uM by voltage clamp analysis relative to control; type: cell-based; procedure, shortened: as §2
[10] = (§5) Allosteric modulation of gamma-aminobutyric acid receptor A alpha1beta3gamma2S expressed in Xenopus oocytes assessed as potentiation of GABA-mediated chloride current by voltage clamp analysis; type: cell-based; conditions: Oocyte; procedure, shortened: as §2
[11] = tested on: Oocyte; test: as §5; type: cell-based; procedure, shortened: as §2
[12] = tested on: Oocyte; test: Allosteric modulation of gamma-aminobutyric acid receptor A alpha1beta2gamma2S expressed in Xenopus oocytes assessed as potentiation of GABA-mediated chloride current at 500 uM by voltage clamp analysis relative to control; type: cell-based; procedure, shortened: as §2
[13] = tested on: Oocyte; test: Agonist activity at gamma-aminobutyric acid receptor A alpha1beta2gamma2S expressed in Xenopus oocytes assessed as potentiation of GABA-mediated chloride current by voltage clamp analysis; type: functional, cell-based; procedure, shortened: as §2
[14] = tested on: Oocyte; test: Agonist activity at gamma-aminobutyric acid receptor A alpha1beta3gamma2S expressed in Xenopus oocytes assessed as potentiation of GABA-mediated chloride current by voltage clamp analysis; type: functional, cell-based; procedure, shortened: as §2
[15] = tested on: Oocyte; test: Agonist activity at gamma-aminobutyric acid receptor A alpha5beta2gamma2S expressed in Xenopus oocytes assessed as potentiation of GABA-mediated chloride current by voltage clamp analysis; type: functional, cell-based; procedure, shortened: as §2
[16] = tested on: Oocyte; test: Allosteric modulation of gamma-aminobutyric acid receptor A alpha5beta2gamma2S expressed in Xenopus oocytes assessed as potentiation of GABA-mediated chloride current at 0.1 to 500 uM by voltage clamp analysis relative to control; type: cell-based; procedure, shortened: as §2
[17] = tested on: Oocyte; test: Allosteric modulation of gamma-aminobutyric acid receptor A alpha3beta2gamma2S expressed in Xenopus oocytes assessed as potentiation of GABA-mediated chloride current at 0.1 to 500 uM by voltage clamp analysis relative to control; type: cell-based; procedure, shortened: as §2
[18] = tested on: Oocyte; test: Allosteric modulation of gamma-aminobutyric acid receptor A alpha1beta2gamma2S expressed in Xenopus oocytes assessed as potentiation of GABA-mediated chloride current at 100 uM by voltage clamp analysis; type: cell-based; procedure, shortened: as §2
[19] = tested on: Oocyte; test: Agonist activity at gamma-aminobutyric acid receptor A alpha3beta2gamma2S expressed in Xenopus oocytes assessed as potentiation of GABA-mediated chloride current by voltage clamp analysis; type: functional, cell-based; procedure, shortened: as §2
[20] = (§6) Allosteric modulation of gamma-aminobutyric acid receptor A alpha1beta1gamma2S expressed in Xenopus oocytes assessed as potentiation of GABA-mediated chloride current by voltage clamp analysis; type: cell-based; conditions: Oocyte; procedure, shortened: as §3
[21] = tested on: Oocyte; test: as §6; type: cell-based; procedure, shortened: as §3
[22] = tested on: Oocyte; test: as §1; type: cell-based; procedure, shortened: as §2
[23] = tested on: Oocyte; test: Allosteric modulation of gamma-aminobutyric acid receptor A alpha1beta3gamma2S expressed in Xenopus oocytes assessed as potentiation of GABA-mediated chloride current at 0.1 to 500 uM by voltage clamp analysis relative to control; type: cell-based; procedure, shortened: as §2
[24] = tested on: Oocyte; test: Allosteric modulation of gamma-aminobutyric acid receptor A alpha1beta2gamma2S expressed in Xenopus oocytes assessed as potentiation of GABA-mediated chloride current at 30 uM by voltage clamp analysis; type: cell-based; procedure, shortened: as §2
[25] = (§7) Allosteric modulation of gamma-aminobutyric acid receptor A alpha3beta2gamma2S expressed in Xenopus oocytes assessed as potentiation of GABA-mediated chloride current by voltage clamp analysis; type: cell-based; conditions: Oocyte; procedure, shortened: as §2
[26] = tested on: Oocyte; test: as §7; type: cell-based; procedure, shortened: as §2
[27] = target: T1, GABA-A receptor; GABA-A site (alpha1/beta2 interface) (Homo sapiens); test: Allosteric modulation of gamma-aminobutyric acid receptor A alpha1beta2 expressed in Xenopus oocytes assessed as potentiation of GABA-mediated chloride current at 30 uM by voltage clamp analysis; type: cell-based; conditions: Oocyte
[28] = (§8) Allosteric modulation of gamma-aminobutyric acid receptor A alpha5beta2gamma2S expressed in Xenopus oocytes assessed as potentiation of GABA-mediated chloride current by voltage clamp analysis relative to control; type: cell-based; conditions: Oocyte; procedure, shortened: as §2
[29] = tested on: Oocyte; test: as §8; type: cell-based; procedure, shortened: as §2
[30] = tested on: Oocyte; test: Ratio of isopimaric acid Imax to compound Imax for gamma-aminobutyric acid receptor A alpha3beta2gamma2S expressed in Xenopus oocytes assessed as potentiation of GABA-mediated chloride current at 0.1 to 500 uM by voltage clamp analysis; type: cell-based
[31] = tested on: Oocyte; test: Ratio of isopimaric acid Imax to compound Imax for gamma-aminobutyric acid receptor A alpha2beta2gamma2S expressed in Xenopus oocytes assessed as potentiation of GABA-mediated chloride current at 0.1 to 500 uM by voltage clamp analysis; type: cell-based
[32] = tested on: Oocyte; test: Ratio of isopimaric acid Imax to compound Imax for gamma-aminobutyric acid receptor A alpha1beta2gamma2S expressed in Xenopus oocytes assessed as potentiation of GABA-mediated chloride current at 0.1 to 500 uM by voltage clamp analysis; type: cell-based
[33] = tested on: Oocyte; test: Ratio of isopimaric acid Imax to compound Imax for gamma-aminobutyric acid receptor A alpha1beta3gamma2S expressed in Xenopus oocytes assessed as potentiation of GABA-mediated chloride current at 0.1 to 500 uM by voltage clamp analysis; type: cell-based
[34] = tested on: Oocyte; test: Ratio of isopimaric acid EC50 to compound EC50 for gamma-aminobutyric acid receptor A alpha3beta2gamma2S expressed in Xenopus oocytes assessed as potentiation of GABA-mediated chloride current by voltage clamp analysis; type: cell-based
[35] = tested on: Mus musculus; test: Anxiolytic activity in C57Bl/6N mouse assessed as ambulation distance at 30 mg/kg, ip measured after 30 mins by open field test ( Rvb = 31.8 +/- 1.7 m); type: functional; conditions: route intraperitoneal
[36] = tested on: Oocyte; test: Ratio of isopimaric acid Imax to compound Imax for gamma-aminobutyric acid receptor A alpha5beta2gamma2S expressed in Xenopus oocytes assessed as potentiation of GABA-mediated chloride current at 0.1 to 500 uM by voltage clamp analysis; type: cell-based
[37] = tested on: Oocyte; test: Ratio of isopimaric acid EC50 to compound EC50 for gamma-aminobutyric acid receptor A alpha1beta3gamma2S expressed in Xenopus oocytes assessed as potentiation of GABA-mediated chloride current by voltage clamp analysis; type: cell-based
[38] = tested on: Oocyte; test: Ratio of isopimaric acid EC50 to compound EC50 for gamma-aminobutyric acid receptor A alpha1beta2gamma2S expressed in Xenopus oocytes assessed as potentiation of GABA-mediated chloride current by voltage clamp analysis; type: cell-based
[39] = tested on: Oocyte; test: Ratio of isopimaric acid EC50 to compound EC50 for gamma-aminobutyric acid receptor A alpha1beta1gamma2S expressed in Xenopus oocytes assessed as potentiation of GABA-mediated chloride current by voltage clamp analysis; type: cell-based
[40] = tested on: Oocyte; test: Ratio of isopimaric acid Imax to compound Imax for gamma-aminobutyric acid receptor A alpha1beta1gamma2S expressed in Xenopus oocytes assessed as potentiation of GABA-mediated chloride current at 0.1 to 500 uM by voltage clamp analysis; type: cell-based
[41] = tested on: Mus musculus; test: Anxiolytic activity in C57Bl/6N mouse assessed as ambulation distance at 3 mg/kg, ip measured after 30 mins by open field test ( Rvb = 31.8 +/- 1.7 m); type: functional; conditions: route intraperitoneal
[42] = tested on: Oocyte; test: Ratio of isopimaric acid EC50 to compound EC50 for gamma-aminobutyric acid receptor A alpha5beta2gamma2S expressed in Xenopus oocytes assessed as potentiation of GABA-mediated chloride current by voltage clamp analysis; type: cell-based
[43] = tested on: Oocyte; test: Ratio of isopimaric acid EC50 to compound EC50 for gamma-aminobutyric acid receptor A alpha2beta2gamma2S expressed in Xenopus oocytes assessed as potentiation of GABA-mediated chloride current by voltage clamp analysis; type: cell-based

## CCc1cc2c(s1)N(C)C(=O)CN=C2c1ccccc1Cl [CLOTIAZEPAM]
[1]
  Imax: 260%
[2]
  EC50: 0.184 µM

## C=C[C@@]1(C)CC[C@H]2C(=CC[C@@H]3[C@]2(C)CCC[C@@]3(C)C(=O)O)C1 [ISOPIMARIC ACID]
[3]
  Activity: inactive
[4]
  EC50: 365 µM
[5]
  Activity: Dose-dependent effect
[6]
  Activity: Active
[7]
  Imax: 716%
[8]
  Activity: inactive
[9]
  Imax: 1030%
[10]
  EC50: 257 µM
[11]
  Activity: Dose-dependent effect
[12]
  Imax: 425%
[13]
  Activity: inactive
[14]
  Activity: inactive
[15]
  Activity: inactive
[16]
  Imax: 472%
[17]
  Imax: 1070%
[18]
  Activity: Active
[19]
  Activity: inactive
[20]
  EC50: 290 µM
[21]
  Activity: Dose-dependent effect
[2]
  EC50: 142 µM
[22]
  Activity: Dose-dependent effect
[23]
  Imax: 476%
[24]
  Activity: Active
[25]
  EC50: 724 µM
[26]
  Activity: Dose-dependent effect
[27]
  Activity: Active
[28]
  EC50: 317 µM
[29]
  Activity: Dose-dependent effect

## Cc1ncc2n1-c1ccc(Cl)cc1C(c1ccccc1F)=NC2 [MIDAZOLAM]
[1]
  Imax: 342%
[2]
  EC50: 0.143 µM

## C=C[C@]1(C)C=C2CC[C@@H]3[C@](C)(CCC[C@@]3(C)C(=O)O)[C@H]2CC1 [SANDARACOPIMARIC ACID]
[30]
  Ratio: 0.98
[31]
  Ratio: 0.94
[3]
  Activity: inactive
[4]
  EC50: 31.2 µM
[5]
  Activity: Dose-dependent effect
[32]
  Ratio: 0.5
[6]
  Activity: Active
[7]
  Imax: 502%
[8]
  Activity: inactive
[9]
  Imax: 1090%
[10]
  EC50: 24.9 µM
[11]
  Activity: Dose-dependent effect
[33]
  Ratio: 0.92
[34]
  Ratio EC50: 12.8
[13]
  Activity: inactive
[14]
  Activity: inactive
[15]
  Activity: inactive
[35]
  Activity: 22.3 m
[16]
  Imax: 513%
[36]
  Ratio: 0.92
[37]
  Ratio EC50: 10.3
[38]
  Ratio EC50: 4.25
[17]
  Imax: 1100%
[1]
  Imax: 856%
[18]
  Activity: Active
[39]
  Ratio EC50: 6.02
[19]
  Activity: inactive
[40]
  Ratio: 1.43
[41]
  Activity: 25.1 m
[20]
  EC50: 48.1 µM
[21]
  Activity: Dose-dependent effect
[42]
  Ratio EC50: 7.79
[2]
  EC50: 33.3 µM
[22]
  Activity: Dose-dependent effect
[23]
  Imax: 520%
[24]
  Activity: Active
[43]
  Ratio EC50: 11.7
[25]
  EC50: 56.6 µM
[26]
  Activity: Dose-dependent effect
[27]
  Activity: Active
[28]
  EC50: 40.7 µM
[29]
  Activity: Dose-dependent effect

## Cc1nnc2n1-c1ccc(Cl)cc1C(c1ccccc1Cl)=NC2 [TRIAZOLAM]
[1]
  Imax: 253%
[2]
  EC50: 0.022 µM
